Screening data deposited in PubChem by several laboratories.
Calb FLC = C. albicans growth inhibition with fluconazole, primary screen, CaCi-2 strain, Alamar Blue fluorescence | C. albicans CaCi-2 (fluconazole-resistant clinical isolate) + fluconazole, 48 h | growth inhibition, % (no concentration beside the values) | 300,000 tested, 0.57% active | AID 1979, 2009;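 active = growth inhibition above about 58% in most replicates, limit read from the data, passing the limit was not always enough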;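 note: all wells also contain fluconazole at 8 µg/ml as a sub-toxic cotreatment; 0% = median of DMSO wells and 100% = median of geldanamycin control wells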
GalR3 antagonist = GalR3 antagonists in HEK293 cells, primary screen, cell-based, fluorescence readout; AID 651719, 2012; HEK293 GalR3-CNG cAMP membrane potential fluorescence; galR3 body fused to GalR1 C-terminus; Galanin receptor type 3 (Homo sapiens), O60755; inhibition, % at 3 µM; 360,000 tested, 0.44% active;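 active = inhibition above the screen-wide average plus 3 SD, cut at about 13% in these data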;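 note: forskolin and galanin both at EC90 stimulate the cells; cAMP rise reported by CNG channel membrane potential dye signal; 0% = forskolin plus galanin with DMSO and 100% = forskolin alone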
Target sequence (O60755 1-299 limits assumed): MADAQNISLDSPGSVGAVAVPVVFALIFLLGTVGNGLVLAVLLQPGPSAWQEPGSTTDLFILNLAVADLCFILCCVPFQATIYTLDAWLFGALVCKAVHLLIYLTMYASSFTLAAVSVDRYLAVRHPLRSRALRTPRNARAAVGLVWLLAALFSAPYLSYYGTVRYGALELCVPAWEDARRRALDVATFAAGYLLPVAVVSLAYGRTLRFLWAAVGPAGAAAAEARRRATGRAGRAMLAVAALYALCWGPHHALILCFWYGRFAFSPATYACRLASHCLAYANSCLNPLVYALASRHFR
TAG inh = inhibitors of triacylglycerol accumulation, primary screen, cell-based, uHTS, fluorescence, H9c2 | H9c2 cells, Nile Red lipid (TAG) fluorescence; cells loaded with 200 µM oleic acid | inhibition, % at 12.5 µM | 230,000 tested, 0.66% active | AID 651582, 2012;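 active = pattern-corrected inhibition of lipid staining of at least 50% with the nuclear-stain viability signal not falling by more than 50%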;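 note: 0% = DMSO wells and 100% = triacsin C control wells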
MC4R ag barr = MC4R agonists recruiting beta-arrestin, primary screen, cell-based, luminescence, agonist arm of biased-ligand search | Melanocortin receptor 4 (Homo sapiens), P32245 | U2OS MC4R beta-arrestin complementation; percent of melanotan II response, DMSO zero | activation, % at 8.9 µM | 360,000 tested, 0.98% active | AID 540308, 2011;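 active = activation above a per-plate cutoff, the mean activation of sample wells on that plate plus 3 SD, cut at about 8% in these data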
Target sequence (P32245 whole entry, looked up): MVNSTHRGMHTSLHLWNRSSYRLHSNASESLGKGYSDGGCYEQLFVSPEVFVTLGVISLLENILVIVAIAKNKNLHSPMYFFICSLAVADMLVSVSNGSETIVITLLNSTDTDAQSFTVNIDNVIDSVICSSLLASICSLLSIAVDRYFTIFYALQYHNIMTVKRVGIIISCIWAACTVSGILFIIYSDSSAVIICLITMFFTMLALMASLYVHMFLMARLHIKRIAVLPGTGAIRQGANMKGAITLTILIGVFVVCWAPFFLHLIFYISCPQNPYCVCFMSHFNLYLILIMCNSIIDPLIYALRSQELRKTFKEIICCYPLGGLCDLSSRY
MC4R antag cAMP = MC4R antagonists of cAMP signaling, primary screen, cell-based, TR-FRET, antagonist arm of biased-ligand search. Melanocortin receptor 4 (Homo sapiens), P32245. MC4R-expressing cells, MTII-stimulated cAMP, LANCE TR-FRET. inhibition, % at 6.5 µM. 360,000 tested, 0.48% active. AID 540295, 2011;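 active = inhibition above its plate's cutoff, the mean of tested wells on that plate plus 3 SD, cut at about 29% in these data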;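 note: 0% = Melanotan II alone and 100% = Melanotan II plus saturating MCL0020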
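Assay system: human MC4R-expressing U2OS cells; reagent: Melanotan II stimulation of cells; dosing: 6.5 µM single dose; timing: compound 30 min, challenge 1 h, detection 1 h; signal: TR-FRET cAMP assay; replicates: one well per compound, no replicates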
Efflux pump inh = inhibitors of Candida efflux pumps in yeast, primary screen, S. cerevisiae, Nile Red, multiplex | AID 485275, 2010 | 330,000 tested, 0.44% active | inhibition, % at 10 µM | S. cerevisiae Candida pump triplex;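 active = plate passing quality check with inhibition over a set limit, or well fluorescence over plate mean plus 4 SD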;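 note: Nile Red retained in pooled yeast measured as flow cytometry median fluorescence; 0% = buffer negative control and 100% = Enniatin B positive control; higher means more Nile Red kept so more efflux inhibition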
MC4R barr conf = MC4R beta-arrestin agonists, retest, confirmation, cell-based, luminescence, U2OS | shares compounds with MC4R ag barr | U2OS MC4R beta-arrestin recruitment; scaled DMSO 0%, Melanotan II 100% | activation, % at 8.9 µM | 2,400 tested, 31% active | AID 602192, 2012;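 active = mean activation across replicates above the hit cutoff set in the earlier primary screen, cut at about 8% in these data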
MOR-DOR barr ag = agonists of MOR-DOR heterodimerization, counter-screen for MC4R biased agonist project, cell-based, luminescence; shares compounds with MC4R ag barr; U2OS PathHunter beta-arrestin, beta-gal luminescence; percent of deltorphin B response, DMSO zero; activation, % at 9.2 µM; 2,400 tested, 5.8% active; AID 602194, 2012;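 active = mean activation across replicates exceeds the hit threshold derived in the earlier primary screen, cut at about 18% in these data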;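 note: 100% = deltorphin B at 0.9 µM final and 0% = DMSO alone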
* marks the source's active call; other numbers are inactive results; nt = no result given. Rows were chosen to be rich in hits. Some 2.9% of all compounds tested hit in one or more screens of this group.

SMILES	Calb FLC	GalR3 antagonist	TAG inh	MC4R ag barr	MC4R antag cAMP	Efflux pump inh	MC4R barr conf	MOR-DOR barr ag
CC1(C)Oc2ccc3ccc(=O)oc3c2/C(=C/Nc2ccc(O)cc2)C1=O	2	-6	30	11*	24	0	23*	5
COc1cc(CSc2nc(-c3ccccc3)cc(=O)[nH]2)cc(OC)c1	2	nt	nt	3	7	0	nt	nt
Clc1ccc(CN2CCc3c([nH]c4ccccc34)C2)cc1Cl	15	-11	nt	15*	8	0	45*	23*
O=C(C(=O)N1CCN(c2ccccc2)CC1)c1ccco1	nt	-7	nt	nt	nt	nt	nt	nt
COc1ccc(N)cc1CN1CCN(c2ncc(Cc3ccccc3)cn2)CC1	nt	-6	nt	nt	nt	nt	nt	nt
COc1cccc(CC2(CO)CCCN(Cc3[nH]c4ccc(C)cc4c3C)C2)c1 (stereo not given)	-9	-4	17	11*	2	0	19*	14
COc1ccc(-c2cc(NC(C)=O)c3ncc(-c4ccc(OC)c(OC)c4)n3c2)cc1OC	nt	-2	11	15*	11	nt	23*	2
C[C@@H]1CN([C@H](C)CO)C(=O)CCCn2nncc2CO[C@H]1CN(C)S(=O)(=O)c1ccc(Oc2ccccc2)nc1	nt	0	-6	1	9	nt	nt	nt
COC(=O)C1(C)NCCc2c1[nH]c1ccccc21 (stereo not given)	-3	-5	nt	0	13	0	nt	nt
OC(c1cccc(F)c1)c1ncc(-c2ccc(Oc3ccccc3)cc2)[nH]1 (stereo not given)	nt	-4	-11	10*	17	nt	4	10
COc1ccccc1-c1nc(-c2ccc(Br)cc2)no1	6	-13	nt	7	13	0	nt	nt
Brc1cc2c(cc1-c1nc3ccccc3s1)OCO2	-4	-6	nt	15*	8	0	1	4
COc1cccc(/C=N/Nc2ccc([N+](=O)[O-])cn2)c1O	97*	-13	nt	23*	-3	0	15*	5
CSc1nn(CCC#N)c(=O)[nH]c1=O	nt	0	nt	nt	nt	nt	nt	nt
Cc1cnc(-c2nc3ccccc3n2C(C)C(=O)Nc2c(C)cccc2C)cn1 (stereo not given)	nt	-5	nt	nt	nt	nt	nt	nt
O=C1Nc2c(Cl)cc(Cl)cc2C12Nc1ccccc1S2 (stereo not given)	nt	-5	nt	nt	nt	nt	nt	nt
O=C(CSc1nc(-c2ccccc2)cs1)Nc1nccs1	112*	-5	23	19*	-5	0	0	9
O=C(COc1ccccc1)NC(=S)Nc1ccc2c3c(cccc13)CC2	-19	1	-5	14*	13	0	1	3
COc1ccc(CC(=O)OCc2cc3cccc(C)c3[nH]c2=O)cc1	-1	nt	nt	21*	9	0	8	5
O=C1NC(=O)C(=Cc2ccccc2)N1	nt	-3	-1	2	4	nt	nt	nt
O=C(CCc1nc2ccccc2c(=O)[nH]1)OCc1ccc(-c2ccccc2)cc1	-23	-1	nt	18*	-6	0	3	6
CN(C(=O)[C@@H](Cc1ccccc1)NC(=O)[C@H]1O[C@@H](n2cnc3c(=O)[nH]c(N)nc32)[C@H](O)[C@@H]1O)C1CCCCC1	nt	-2	nt	nt	nt	nt	nt	nt
CN1CCCCC(NC(=O)C2CCCCC2)C1=O (stereo not given)	nt	-2	nt	nt	nt	nt	nt	nt
CN(C)CCOc1ccc(-c2c(-c3ccccc3)sc3ccccc23)cc1	nt	-12	58*	23*	15	1	38*	17
Cc1ccc2oc(-c3ccc(NC(=O)CC(C)C)cc3)nc2c1	-9	-1	nt	14*	3	0	-2	3
SMILES	Calb FLC	GalR3 antagonist	TAG inh	MC4R ag barr	MC4R antag cAMP	Efflux pump inh	MC4R barr conf	MOR-DOR barr ag
O=C(NCCN1CCN(S(=O)(=O)c2ccccc2)CC1)C(=O)Nc1ccc(F)cc1	27	-8	nt	-1	6	0	nt	nt
CC(c1ccccc1)N1CC(C(=O)N2CCN(Cc3ccc(C#N)cc3)CC2)CC1=O (stereo not given)	nt	-2	-5	-4	2	nt	nt	nt
COc1cc(OC)cc(C(=O)OCC(=O)NC(c2ccccc2)c2ccccc2)c1	nt	-4	11	13*	11	0	2	7
O=C(O)/C=C/C(=O)Nc1ccc(C2(c3ccc(NC(=O)/C=C/C(=O)O)cc3)c3ccccc3-c3ccccc32)cc1	4	5	nt	53*	-1	0	1	1
CSCCC(NC(=O)c1ccccc1Br)C(=O)NNC(=O)C1COc2ccccc2O1 (stereo not given)	nt	-1	-8	0	10	nt	nt	nt
COc1ccccc1NC(=O)Nc1nnc(Cc2ccccc2F)s1	-4	-10	nt	3	2	0	nt	nt
CCCOc1ccc(F)cc1-c1cc(C(=O)Nc2cc(OC)c(OC)c(OC)c2)[nH]n1	nt	0	3	3	7	nt	nt	nt
c1ccc(-c2nc3ccccc3nc2-c2ccc(CN3CCC4(CC3)CNc3ccccc34)cc2)cc1	nt	-2	nt	nt	nt	nt	nt	nt
O=C(COc1ccccc1)Nc1ccc(OC(F)(F)C(F)F)c(NC(=O)COc2ccccc2)c1	-15	-6	22	17*	0	0	9.9*	12
O=C(Nc1ccc2c(c1)OCCO2)C1C(c2ccccc2)=Nc2ccccc2N1C(=O)c1cccnc1 (stereo not given)	nt	-5	nt	nt	nt	nt	nt	nt
COC(=O)C1=CN(c2ccccc2OC)C(N)=C(C#N)C1c1cccc([N+](=O)[O-])c1 (stereo not given)	nt	-6	nt	nt	nt	nt	nt	nt
Cc1cc(C)cc(-n2nnnc2SCC(=O)Nc2nc(-c3ccc(Cl)cc3)cs2)c1	-7	-3	nt	27*	4	0	7	3
COC(=O)[C@]12C[C@H](CC(=O)NCCC(C)C)C(=O)N(CCC3=CCCCC3)C1=C[C@H](C(C)(C)C)O[C@@H]2C	nt	5	nt	nt	nt	nt	nt	nt
